For data set [1], the target named is T1, claudin-1 (Mus musculus, UniProt O88551).
T1 sequence (O88551 1-211): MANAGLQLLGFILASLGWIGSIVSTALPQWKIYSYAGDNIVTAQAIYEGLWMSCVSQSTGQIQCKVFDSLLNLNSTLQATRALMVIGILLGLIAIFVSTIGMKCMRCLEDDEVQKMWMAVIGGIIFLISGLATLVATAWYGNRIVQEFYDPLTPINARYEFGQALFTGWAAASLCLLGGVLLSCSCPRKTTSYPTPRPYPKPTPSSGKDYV
It counts as in vivo, CPC;Apc mice. To be noted: wide-field NIR fluorescence after intravenous administration. The method, boiled down:
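Mice aged 2–4 months ate chlorophyll-free chow for 1 week, were fasted 4–6 h and had the colon rinsed with water. They were under isoflurane 2–4% in oxygen (0.5 L/min). A rigid endoscope in the distal colon gave 671 nm excitation; 200 μM peptide in 200 μL PBS was given i.v. Images were taken 0–24 h and normalised to coregistered reflectance. T/B ratios used mean intensity of three 20×20 μm2 regions each for adenoma and adjacent normal mucosa. Control peptide was imaged in the same mouse 7 days later. n = 6 mice per group; data log-transformed; paired t tests.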

Data set [2] has as its target T1, claudin-1. The experiment in a line: Ex vivo peptide staining. It counts as binding. To be noted: for Mean fluorescence intensity, adenoma vs normal: ex vivo staining, 0.5 μM peptide, paired t tests, n = 6 per group. The gist of the method: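 Distal colon was opened, rinsed in cold PBS, fixed ~48 h in 10% neutral-buffered formalin, moved to 70% ethanol and processed for histology. Adjacent sections were deparaffinized and antigen-retrieved. Blocking was 2% BSA ~1 h, then 0.5 μM peptide for 10 min. For colocalization, peptide came first, then anti-claudin-1 antibody detected with AF488 goat anti-rabbit IgG. Imaged by inverted confocal microscopy.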

For data set [3], the target named is T1, claudin-1. The experiment in a line: Side-view confocal endomicroscopy of colon in vivo. As to conditions: for Binding/staining pattern in normal colon on confocal images: in vivo, ~1 hour after i.v. 200 μM in 200 μL PBS. On the set-up: species or system CPC;Apc mice.
A short description of data set [4]: Biodistribution in major organs. To be noted: organs ex vivo ~1 hour after i.v. injection, IVIS, n = 6. On the set-up: species or system CPC;Apc mice. The method, boiled down:
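CPC;Apc mice received 200 μL PBS containing 200 μM labelled peptide, control peptide or free Cy5.5 i.v. They were sacrificed ~1 h later. Organs were rinsed in cold PBS, dried and imaged unperfused (ex 640 nm, em 720 nm). Intensity was averaged from three regions per organ. Values were log-transformed and fitted to an ANOVA with 24 means (3 groups, 8 tissues) plus mouse effects.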

The nature of data set [5]: Serum stability by HPLC, incubation in mouse serum ex vivo. It counts as in vitro ADME. To be noted: 30 uM peptide in mouse serum at 37 °C, supernatant analysed by HPLC. The gist of the method: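 Peptide at 30 uM was incubated in mouse serum at 37 °C for up to 24 h. Samples were taken at 0, 1, 2 and 24 h and centrifuged at 14,000 rpm. Supernatant aliquots were analysed by HPLC at each time point.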

Where [6] appears, read: ex vivo, peptide then anti-claudin-1 antibody-AF488, merged image.

On to “SPTSSRR [SPT*-Cy5.5, reference compound]”, for which, on claudin-1 [1], the “Fluorescence signal from nonpolypoid adenoma” value is given as “minimal signal” and the “Fluorescence signal from polypoid adenoma” value is given as “minimal signal”. The “Staining of adenoma and normal colon sections” value on claudin-1 [2] (0.5 μM peptide for 10 minutes on formalin-fixed sections, confocal microscope) is reported as “Minimal signal”. In addition, at claudin-1 [2], the “Mean fluorescence intensity, adenoma vs normal” value is recorded as “No difference”. Also, on claudin-1 [3], the “Binding/staining pattern in normal colon on confocal images” value is on record as “vague appearance of crypt structures”.

Consider RTSPSSR [RTS*-Cy5.5], for which the “Fluorescence signal from nonpolypoid adenoma” value at claudin-1 [1] was “increased intensity”. In addition, the “Mean fluorescence intensity, adenoma vs adjacent normal colon” value in data set [4] is “significantly greater”; on claudin-1 [3] (confocal, ~1 hour after injection, paired t test, n = 11 mice), “significantly greater for adenoma than for adjacent normal colon”. Also, the “Mean fluorescence intensity, adenoma vs normal” value at claudin-1 [2] was “significantly greater for adenoma vs normal”. Moreover, the “Correlation ρ of co-staining with anti-claudin-1 antibody, adenoma” value on claudin-1 [2] (setting [6]) worked out at 0.66. Besides, on claudin-1 [2] (setting [6]), the “Correlation ρ of co-staining with anti-claudin-1 antibody, normal colon” value is recorded as 0.60. The “Binding/staining pattern in normal colon on confocal images” value on claudin-1 [3] is given as “binding at tight junctions in between cells”. Further, the “Peptide stability in mouse serum by HPLC at 24 hours” value in data set [5] is “signs of peptide breakdown”.

Source of the values: publication PMC7056050 (Clinical and Translational Gastroenterology, 2020).
